Results as given in PubChem BioAssay.
Calls of active or inactive are those of the source.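 Rule for the calls, unless noted: active = fluorescence slope after compound addition differing from the mean of all tested samples at 99.7% confidence, mostly higher but some lower; inactive = the rest.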

Legend:
[1] = inhibitors of TNFa-induced NFkB p65 translocation, primary screen, imaging, HUVEC, MLSMR starter and 10KST1 sets (AID 438;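 active = inhibition above 20% together with a positive visual image hit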;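 note: compound added about 3h40 before a 20 min TNFalpha stimulation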;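 for inhibition: signal is the nuclear over cytoplasmic p65 intensity ratio per well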); conditions: HUVEC TNFa-induced p65 nuclear translocation; cell count: measured here: nuclei count (cytotoxicity indicator), at 2.08 µM; inhibition: at 2 µM, stronger effect = higher value, 0% TNFa-plus-vehicle, 100% no-TNFa wells
[2] = inhibitors of mutant huntingtin aggregation, primary screen, imaging, exon1htt(103Q)mCFP cells, high-content imaging (AID 483;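 active = visual image review flags a hit and inhibition of aggregation exceeds 20%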;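 note: compound exposure lasted 3 days before fixation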;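 for nuclei count: percent of the per-plate median nuclei count of sample wells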); conditions: exon1htt(103Q)mCFP cell line, aggregate imaging, at 2 µM; inhibition of aggregation: stronger effect = higher value; nuclei count: measured here: cell count, toxicity
[3] = inhibitors of E-selectin induction by TNFa, primary screen, imaging, HUVEC, immunofluorescence, MLSMR starter and 10KST1 sets (AID 487;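 active = visually confirmed hit in the image check and inhibition above 20%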;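 for inhibition: signal is fraction of cell area covered by stained E-selectin grains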;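 for nuclei count: 100% = median nuclei count of all wells on the same plate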); conditions: HUVEC TNFalpha-induced E-selectin immunofluorescence imaging, at 2 µM; inhibition: stronger effect = higher value; nuclei count: measured here: cell number, toxicity
[4] = target: Voltage-gated potassium channel subunit beta-2 (Rattus norvegicus) (UniProt P62483); assay: KvBeta enzyme negative modulators, primary screen, biochemical, NADPH fluorescence (AID 622;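 active = fluorescence slope higher than the sample average by over 3 SD, cut at about -0.22 in these data, passing the limit was not always enough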;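 note: slope of raw intensity against log time taken from 70 to 1610 s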); conditions: recombinant KvBeta, 4-cyanobenzaldehyde reduction, at 10 µM, stronger effect = higher value
[5] = target: Voltage-gated potassium channel subunit beta-2 (Rattus norvegicus) (UniProt P62483); assay: KvBeta positive modulators, primary screen, biochemical, NADPH fluorescence (AID 623;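 active = NADPH fluorescence slope more negative than the mean of all samples by about 3 SD, 99.7% confidence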;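 note: fluorescence intensity change per second fitted from 20 to 320 s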); conditions: Recombinant KvBeta, NADPH fluorescence decrease slope, 10 min; at 10 µM; stronger effect = lower value
[6] = target: Muscarinic acetylcholine receptor M4 (Homo sapiens) (UniProt P08173); assay: compounds altering M4/GIRK thallium flux, either direction, primary screen, M4 allosteric agonist project, cell-based, HEK293 M4/GIRK, BTC-AM (AID 625); conditions: at 10 µM, actives lie on both sides;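 note: thallium influx through GIRK channels coupled to M4 in HEK293 cells with BTC-AM dye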
Method in brief: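 Material: HEK293 cells with M4 receptor and GIRK channels; Times: cells overnight at 37 °C, BTC-AM loading 1 h, reads 2 min total; Technique: kinetic BTC-AM fluorescence sampled at 1 Hz, 10 s pre-addition baseline; Read-out basis: slope over 15–24 s of trace normalized to starting intensity; Controls: carbachol positive, DMSO negative.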

[7] = inhibitors of Sendai virus-induced IRF3 signaling, primary screen, TLR/RLR signaling modifier project, cell-based, Sendai virus stimulus, luciferase, 10K MLSCN set (AID 602276;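 active = inhibition at or above 50% at 10 µM; inactive = inhibition below 50%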;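 note: firefly luciferase from ISG56 promoter only with Renilla not read in this screen; 0% = Sendai virus plus DMSO and 100% = medium plus DMSO without virus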); conditions: HEK293 RL24 IRF3 luciferase reporter, at 10 µM, stronger effect = higher value
[8] = inhibitors of poly I:C-induced TLR3 signaling, primary screen, cell-based, poly I:C stimulus, luciferase, 10K MLSCN set (AID 602277;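 active = inhibition of the reporter signal at or above 50%; inactive = inhibition below 50%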); conditions: HEK293-TLR3 RL24 IRF3 luciferase reporter, at 10 µM, stronger effect = higher value

Sequence of Muscarinic acetylcholine receptor M4 (Homo sapiens) (P08173 whole entry, looked up): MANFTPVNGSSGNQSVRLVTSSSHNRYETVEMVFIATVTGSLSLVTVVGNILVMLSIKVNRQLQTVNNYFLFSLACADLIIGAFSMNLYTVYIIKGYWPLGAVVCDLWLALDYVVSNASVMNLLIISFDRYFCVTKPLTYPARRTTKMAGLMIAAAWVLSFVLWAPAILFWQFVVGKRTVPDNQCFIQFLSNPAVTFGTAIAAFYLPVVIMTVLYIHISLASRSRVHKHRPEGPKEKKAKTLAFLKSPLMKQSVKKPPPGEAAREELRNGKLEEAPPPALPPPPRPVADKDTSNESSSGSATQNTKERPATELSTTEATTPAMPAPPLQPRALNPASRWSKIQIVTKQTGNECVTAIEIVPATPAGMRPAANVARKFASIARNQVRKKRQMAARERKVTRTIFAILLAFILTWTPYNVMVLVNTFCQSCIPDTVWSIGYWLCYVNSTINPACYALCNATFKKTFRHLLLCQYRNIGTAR
Sequence of Voltage-gated potassium channel subunit beta-2 (Rattus norvegicus) (P62483 whole entry, looked up): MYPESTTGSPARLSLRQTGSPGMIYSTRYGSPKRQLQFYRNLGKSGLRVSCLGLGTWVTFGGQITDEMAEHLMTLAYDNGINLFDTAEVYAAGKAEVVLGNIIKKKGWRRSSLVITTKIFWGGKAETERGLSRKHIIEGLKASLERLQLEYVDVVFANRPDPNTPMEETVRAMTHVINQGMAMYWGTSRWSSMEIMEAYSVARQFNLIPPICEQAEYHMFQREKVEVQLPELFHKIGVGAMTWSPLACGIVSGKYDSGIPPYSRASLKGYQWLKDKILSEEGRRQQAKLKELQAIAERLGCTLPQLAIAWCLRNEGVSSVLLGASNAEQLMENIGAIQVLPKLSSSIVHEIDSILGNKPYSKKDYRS

Row | SMILES | cell count [1] | inhibition [1] | inhibition of aggregation [2] | nuclei count [2] | inhibition [3] | nuclei count [3] | fluorescence slope [4] | NADPH fluorescence slope [5] | fluorescence slope [6] | inhibition [7] | inhibition [8]
1 | COc1cc(-c2nnc(SCC(=O)c3ccc(C)cc3)o2)cc(OC)c1OC | 378 | 1.7% (inactive) | -8.1% (inactive) | 87.7% | 28.9% (inactive) | 83.6% | -0.607 (inactive) | 2.5e-05 (inactive) | 0.00366 (inactive) | -8.63% (inactive) | -7.77% (inactive)
2 | CCOC(=O)c1sc2nc(C)cc(C)c2c1N | 443 | 8.7% (inactive) | -13.6% (inactive) | 111% | -26% (inactive) | 127% | -0.105 (inactive) | -1.9e-05 (inactive) | 0.00463 (inactive) | -33.2% (inactive) | -45.5% (inactive)
3 | COc1ccc(-n2ncc3c(NCc4ccccn4)ncnc32)cc1 | 463 | -1.9% (inactive) | 7.6% (inactive) | 94% | 14.4% (inactive) | 102% | -0.541 (inactive) | -4e-05 (inactive) | 0.0051 (inactive) | -12.7% (inactive) | -61.6% (inactive)
4 | CCNCCNC(=O)c1c(O)c2ccccc2n(CC)c1=O | 289 | -1.4% (inactive) | -5.8% (inactive) | 60.8% | 29.6% (inactive) | 99.7% | -0.539 (inactive) | -4.3e-05 (inactive) | 0.0077 (inactive) | 10% (inactive) | 13.5% (inactive)
5 | CCOc1cccc(C(=O)Nc2cccc(-c3nc4ncccc4o3)c2C)c1 | 333 | 3.3% (inactive) | 10.5% (inactive) | 103% | -46.8% (inactive) | 108% | -0.545 (inactive) | -3e-05 (inactive) | 0.00572 (inactive) | 11.9% (inactive) | -11.2% (inactive)
6 | COc1ccc(-n2ncc3c(NCc4ccc5c(c4)OCO5)ncnc32)cc1 | 360 | -4.3% (inactive) | 9.7% (inactive) | 94.3% | -9.3% (inactive) | 105% | -0.539 (inactive) | -4.4e-05 (inactive) | 0.00526 (inactive) | -4.14% (inactive) | -24.9% (inactive)
7 | CCCCOC(=O)Nc1nc2ccc(OC)cc2s1 | 743 | -10.1% (inactive) | 7.1% (inactive) | 100% | -29.1% (inactive) | 108% | -0.324 (inactive) | -5.1e-05 (inactive) | 0.00658 (inactive) | -0.307% (inactive) | -118% (inactive)
8 | O=C(NCc1cccnc1)c1ccccc1Br | 397 | -0.5% (inactive) | 4.6% (inactive) | 104% | -18.8% (inactive) | 112% | -0.521 (inactive) | -1.1e-05 (inactive) | 0.00504 (inactive) | 15.2% (inactive) | 20.8% (inactive)
9 | COc1cccc(-c2cc(C(F)(F)F)n3nc(N)nc3n2)c1 | 814 | -0.8% (inactive) | 18.9% (inactive) | 90.5% | 31.9% (inactive) | 98.9% | -0.449 (inactive) | -5e-05 (inactive) | 0.00414 (inactive) | 6.21% (inactive) | -0.814% (inactive)
10 | Cc1cc(C(=O)Nc2cccc(O)c2)c(C)o1 | 477 | 9.9% (inactive) | 2.6% (inactive) | 78.5% | -76.5% (inactive) | 112% | -0.566 (inactive) | -5.1e-05 (inactive) | 0.00709 (inactive) | 0.52% (inactive) | -20.8% (inactive)
11 | COc1ccc(S(=O)(=O)NC2CCCCC2)c(C)c1C | 426 | 8.4% (inactive) | -3% (inactive) | 101% | 65.4% (inactive) | 108% | -0.557 (inactive) | 1.8e-05 (inactive) | 0.00523 (inactive) | 20.3% (inactive) | 26.9% (inactive)
12 | Cc1cccc(CS(=O)(=O)Cc2ccc(C(=O)NCC3CCCO3)o2)c1 (stereo not drawn) | 450 | 4.5% (inactive) | 13.6% (inactive) | 99.3% | -36.2% (inactive) | 112% | -0.582 (inactive) | 9.9e-06 (inactive) | 0.00601 (inactive) | -2% (inactive) | 8.02% (inactive)
13 | CCOC(=O)C1CCN(C(=O)CSc2n[nH]c(=O)[nH]c2=O)CC1 | 653 | 7.8% (inactive) | 16.5% (inactive) | 88.6% | 34.2% (inactive) | 114% | -0.339 (inactive) | -5.5e-05 (inactive) | 0.00512 (inactive) | 12.2% (inactive) | 9.53% (inactive)
14 | Cc1cccc2cc(CN(Cc3nnnn3C3CCCC3)C3CCCCC3)c(=O)[nH]c12 | 349 | 5.8% (inactive) | -3.3% (inactive) | 99.1% | -44% (inactive) | 106% | -0.466 (inactive) | 4.8e-05 (inactive) | 0.00597 (inactive) | 7.22% (inactive) | 21.3% (inactive)
15 | Cc1cccc2cc(C#N)c(NCCNC(=O)NC3CCCCC3)nc12 | 463 | -5.1% (inactive) | -41% (inactive) | 85.8% | -40.3% (inactive) | 176% | -0.471 (inactive) | -0.000184 (inactive) | 0.00443 (inactive) | -2.87% (inactive) | 1.15% (inactive)
16 | NC(=O)c1oc2ccc(Cl)cc2c1NC(=O)CN1CCOCC1 | 436 | 2.7% (inactive) | 3.6% (inactive) | 112% | -114% (inactive) | 123% | -0.53 (inactive) | -5.2e-05 (inactive) | 0.00578 (inactive) | 4.86% (inactive) | 1.98% (inactive)
17 | Cc1ccc(S(=O)(=O)NCCCCC(NC(=O)OC(C)(C)C)C(=O)O)cc1 (stereo not drawn) (tested in a mixture with another compound) | 631 | 1.1% (inactive) | 5.6% (inactive) | 99.5% | 34.4% (inactive) | 95.6% | -0.6 (inactive) | -3.1e-06 (inactive) | 0.00344 (inactive) | 15.2% (inactive) | 13.1% (inactive)
18 | COc1ccc(N2CCN(C(=O)CSc3nnc4n3C(C)(C)Cc3ccccc3-4)CC2)cc1 | 548 | 7.7% (inactive) | -9.9% (inactive) | 104% | -14.4% (inactive) | 104% | -0.572 (inactive) | -3.1e-05 (inactive) | 0.00723 (inactive) | 4.92% (inactive) | -6.84% (inactive)
19 | O=C(CN(c1ccccc1)S(=O)(=O)c1ccccc1)N1CCN(Cc2ccc3c(c2)OCO3)CC1 | 372 | 4% (inactive) | -11.3% (inactive) | 122% | -23.4% (inactive) | 116% | -0.528 (inactive) | -3.2e-05 (inactive) | 0.00412 (inactive) | 13.6% (inactive) | 21.8% (inactive)
20 | N#Cc1nc(-c2cccs2)oc1NCc1ccc(Cl)cc1 | 341 | -8.1% (inactive) | 19.1% (inactive) | 98.9% | 47.2% (inactive) | 106% | -0.526 (inactive) | -2e-05 (inactive) | 0.00571 (inactive) | 18.3% (inactive) | 10.5% (inactive)
21 | CCOC(=O)Cn1nnnc1CN(Cc1ccc(OC)cc1)Cc1cc2cc(C)cc(C)c2[nH]c1=O | 614 | 6.2% (inactive) | -1.3% (inactive) | 117% | -50.4% (inactive) | 117% | -0.595 (inactive) | -3.9e-05 (inactive) | 0.00531 (inactive) | -8.1% (inactive) | -1.09% (inactive)
22 | Nc1nonc1-c1noc(CCCCCN2C(=O)c3ccccc3C2=O)n1 | 221 | 6.9% (inactive) | -10.5% (inactive) | 91% | 9.5% (inactive) | 88% | -0.522 (inactive) | -2.2e-05 (inactive) | 0.00407 (inactive) | -4.73% (inactive) | -15.6% (inactive)
23 | Cc1ccc(OCC(=O)NCCN2CCCC2)cc1 | 424 | 0% (inactive) | 5% (inactive) | 101% | -65.5% (inactive) | 102% | -0.404 (inactive) | -0.000132 (inactive) | 0.00568 (inactive) | 15.6% (inactive) | 28% (inactive)
24 | Cc1ccc(Cn2c(C)nc3c(c2=O)c2nc4ccccc4nc2n3Cc2ccco2)cc1 | 623 | -5.4% (inactive) | -11% (inactive) | 111% | -33.1% (inactive) | 91.7% | -0.557 (inactive) | -5.9e-05 (inactive) | 0.00181 (inactive) | 16.5% (inactive) | 28.3% (inactive)
25 | CCOC(=O)c1cc2sccc2n1CC(=O)Nc1ccc(OC)cc1OC | 550 | -28.2% (inactive) | 2.8% (inactive) | 96.6% | -22.6% (inactive) | 107% | -0.542 (inactive) | 5.3e-06 (inactive) | 0.00418 (inactive) | 19% (inactive) | 32.5% (inactive)
26 | O=C(COc1ccccc1)NCCSCc1ccco1 | 599 | -59.2% (inactive) | -13.8% (inactive) | 115% | -71.2% (inactive) | 116% | -0.271 (inactive) | -2e-05 (inactive) | 0.00726 (inactive) | -1.72% (inactive) | -10.5% (inactive)
27 | O=C(CCN1CCN(c2ccc(F)cc2)CC1)Nc1ccccc1F | 315 | -2.1% (inactive) | 34.9% (active) | 84.8% | 19.6% (inactive) | 87.8% | -0.446 (inactive) | 0.000136 (inactive) | 0.00622 (inactive) | 16.9% (inactive) | 24.9% (inactive)
28 | Cc1ccc2nc(NC(=O)C3CCN(S(=O)(=O)c4cccc5nsnc45)CC3)sc2c1 | 540 | 0% (inactive) | -1.9% (inactive) | 105% | 38.3% (inactive) | 100% | -0.414 (inactive) | -9.1e-05 (inactive) | 0.00593 (inactive) | -4.97% (inactive) | -45% (inactive)
